Tested on: not listed separately
Test: Growth inhibition of human UO31 cells at 10 uM after 48 hrs by SRB method
Format: functional
Details: UO-31, 48 h, read-out: GI
Summary of the method: (§1)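 NCI 56-line screen, single-dose primary assay at 10^-5 M. Cells grown in RPMI 1640 with 5% FBS and 2 mM L-glutamine, plated at 5000–40,000 cells/well and held 24 h at 37 °C, 5% CO2 before drug addition. Compound was given from DMSO stock, exposure 48 h, then TCA fixation and SRB staining with absorbance at 515 nm. % growth is taken relative to time-zero and untreated controls.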

| SMILES | inhibition of growth at 10 µM [%] |
| --- | --- |
| O=C(CN1CCN(c2nnc(-c3ccccc3)c3ccccc23)CC1)Nc1ccccc1Cl | 37 |
| O=C(CN1CCN(c2nnc(-c3ccccc3)c3ccccc23)CC1)Nc1c(Cl)cccc1Cl | 38 |
| CC(=O)c1sc(NC(=O)CN2CCN(c3nnc(-c4ccccc4)c4ccccc34)CC2)nc1C | 43 |
| O=C(CN1CCN(c2nnc(-c3ccccc3)c3ccccc23)CC1)Nc1ccc(Cl)cc1 | 34 |

Tested on: not listed separately
Test: Growth inhibition of human HL-60(TB) cells at 10 uM after 48 hrs by SRB method
Format: functional
Details: HL-60, 48 h, read-out: GI
Summary of the method: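 NCI single-dose primary screen at 10^-5 M, 48 h exposure. Cells grown in RPMI 1640 with 5% FBS and 2 mM L-glutamine. Suspension cells fixed in situ with TCA (final 16%), stained with SRB, absorbance read at 515 nm. Percent growth inhibition calculated against time-zero and untreated control plates.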

| SMILES | inhibition of growth at 10 µM [%] |
| --- | --- |
| O=C(CN1CCN(c2nnc(-c3ccccc3)c3ccccc23)CC1)Nc1ccccc1Cl | 40 |
| O=C(CN1CCN(c2nnc(-c3ccccc3)c3ccccc23)CC1)Nc1c(Cl)cccc1Cl | 38 |
| O=C(CN1CCN(c2nnc(-c3ccccc3)c3ccccc23)CC1)Nc1ccc(Cl)cc1 | 30 |

Tested on: not listed separately
Test: Growth inhibition of human PC3 cells at 10 uM after 48 hrs by SRB method
Format: functional
Details: PC-3, 48 h, read-out: GI
Summary of the method: (§2)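 NCI 56-line primary screen at a single 10^-5 M concentration. Cells grown in RPMI 1640 with 5% FBS and 2 mM L-glutamine, plated at 5000–40,000 cells/well, then preincubated for 24 h. Exposure was 48 h at 37 °C and 5% CO2. Adherent cells were fixed with cold TCA at 10% final, suspension cells at 16%. Staining used 0.4% SRB, read at 515 nm. Results are % growth inhibition relative to control.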

| SMILES | inhibition of growth at 10 µM [%] |
| --- | --- |
| O=C(CN1CCN(c2nnc(-c3ccccc3)c3ccccc23)CC1)Nc1ccccc1Cl | 45 |
| O=C(CN1CCN(c2nnc(-c3ccccc3)c3ccccc23)CC1)Nc1c(Cl)cccc1Cl | 34 |
| CC(=O)c1sc(NC(=O)CN2CCN(c3nnc(-c4ccccc4)c4ccccc34)CC2)nc1C | 53 |
| O=C(CN1CCN(c2nnc(-c3ccccc3)c3ccccc23)CC1)Nc1ccc(Cl)cc1 | 32 |

Tested on: not listed separately
Test: Growth inhibition of human BT549 cells at 10 uM after 48 hrs by SRB method
Format: functional
Details: BT-549, 48 h, read-out: GI
Summary of the method: as §2

| SMILES | inhibition of growth at 10 µM [%] |
| --- | --- |
| CC(=O)c1sc(NC(=O)CN2CCN(c3nnc(-c4ccccc4)c4ccccc34)CC2)nc1C | 34 |

Tested on: not listed separately
Test: Growth inhibition of human COLO205 cells at 10 uM after 48 hrs by SRB method
Format: functional
Details: COLO 205, 48 h, read-out: GI
Summary of the method: as §2

| SMILES | inhibition of growth at 10 µM [%] |
| --- | --- |
| CC(=O)c1sc(NC(=O)CN2CCN(c3nnc(-c4ccccc4)c4ccccc34)CC2)nc1C | 30 |

Tested on: MDA-MB-468
Test: Growth inhibition of human MDA-MB-468 cells at 10 uM after 48 hrs by SRB method
Format: functional
Details: MDA-MB-468, 48 h, read-out: GI
Summary of the method: as §2

| SMILES | inhibition of growth at 10 µM [%] |
| --- | --- |
| O=C(CN1CCN(c2nnc(-c3ccccc3)c3ccccc23)CC1)Nc1ccccc1Cl | 43 |
| O=C(CN1CCN(c2nnc(-c3ccccc3)c3ccccc23)CC1)Nc1c(Cl)cccc1Cl | 43 |
| CC(=O)c1sc(NC(=O)CN2CCN(c3nnc(-c4ccccc4)c4ccccc34)CC2)nc1C | 49 |
| O=C(CN1CCN(c2nnc(-c3ccccc3)c3ccccc23)CC1)c1ccc(Cl)cc1 | 38 |
| COc1ccc(NC(=O)CN2CCN(c3nnc(-c4ccccc4)c4ccccc34)CC2)cc1 | 37 |
| O=C(CN1CCN(c2nnc(-c3ccccc3)c3ccccc23)CC1)Nc1ccc(Cl)cc1 | 53 |

Tested on: SK-MEL-2
Test: Growth inhibition of human SK-MEL-2 cells at 10 uM after 48 hrs by SRB method
Format: functional
Details: SK-MEL-2, 48 h, read-out: GI
Summary of the method: as §2

| SMILES | inhibition of growth at 10 µM [%] |
| --- | --- |
| O=C(CN1CCN(c2nnc(-c3ccccc3)c3ccccc23)CC1)Nc1ccc(Cl)cc1 | 33 |

Tested on: SR
Test: Growth inhibition of human SR cells at 10 uM after 48 hrs by SRB method
Format: functional
Details: read-out: GI
Summary of the method: as §2

| SMILES | inhibition of growth at 10 µM [%] |
| --- | --- |
| O=C(CN1CCN(c2nnc(-c3ccccc3)c3ccccc23)CC1)Nc1ccccc1Cl | 36 |
| O=C(CN1CCN(c2nnc(-c3ccccc3)c3ccccc23)CC1)Nc1c(Cl)cccc1Cl | 40 |
| CC(=O)c1sc(NC(=O)CN2CCN(c3nnc(-c4ccccc4)c4ccccc34)CC2)nc1C | 49 |
| O=C(CN1CCN(c2nnc(-c3ccccc3)c3ccccc23)CC1)Nc1ccc(Cl)cc1 | 40 |

Tested on: MDA-MB-231
Test: Growth inhibition of human MDA-MB-231 cells at 10 uM after 48 hrs by SRB method
Format: functional
Details: MDA-MB-231, 48 h, read-out: GI
Summary of the method: as §2

| SMILES | inhibition of growth at 10 µM [%] |
| --- | --- |
| CC(=O)c1sc(NC(=O)CN2CCN(c3nnc(-c4ccccc4)c4ccccc34)CC2)nc1C | 41 |

Tested on: K562
Test: Growth inhibition of human K562 cells at 10 uM after 48 hrs by SRB method
Format: functional
Details: K562, 48 h, read-out: GI
Summary of the method: as §2

| SMILES | inhibition of growth at 10 µM [%] |
| --- | --- |
| O=C(CN1CCN(c2nnc(-c3ccccc3)c3ccccc23)CC1)Nc1ccccc1Cl | 33 |
| O=C(CN1CCN(c2nnc(-c3ccccc3)c3ccccc23)CC1)Nc1c(Cl)cccc1Cl | 43 |
| O=C(CN1CCN(c2nnc(-c3ccccc3)c3ccccc23)CC1)c1ccc(Cl)cc1 | 33 |
| O=C(CN1CCN(c2nnc(-c3ccccc3)c3ccccc23)CC1)Nc1ccc(Cl)cc1 | 30 |

Tested on: A498
Test: Growth inhibition of human A498 cells at 10 uM after 48 hrs by SRB method
Format: functional
Details: A498, 48 h, read-out: GI
Summary of the method: as §2

| SMILES | inhibition of growth at 10 µM [%] |
| --- | --- |
| CC(=O)c1sc(NC(=O)CN2CCN(c3nnc(-c4ccccc4)c4ccccc34)CC2)nc1C | 45 |
| O=C(CN1CCN(c2nnc(-c3ccccc3)c3ccccc23)CC1)Nc1ccc(Cl)cc1 | 36 |

Tested on: T47D
Test: Growth inhibition of human T47D cells at 10 uM after 48 hrs by SRB method
Format: functional
Details: read-out: GI
Summary of the method: as §1

| SMILES | inhibition of growth at 10 µM [%] |
| --- | --- |
| O=C(CN1CCN(c2nnc(-c3ccccc3)c3ccccc23)CC1)Nc1ccccc1Cl | 58 |
| O=C(CN1CCN(c2nnc(-c3ccccc3)c3ccccc23)CC1)Nc1c(Cl)cccc1Cl | 60 |
| CC(=O)c1sc(NC(=O)CN2CCN(c3nnc(-c4ccccc4)c4ccccc34)CC2)nc1C | 81 |
| O=C(CN1CCN(c2nnc(-c3ccccc3)c3ccccc23)CC1)c1ccc(Cl)cc1 | 41 |
| COc1ccc(NC(=O)CN2CCN(c3nnc(-c4ccccc4)c4ccccc34)CC2)cc1 | 55 |
| O=C(CN1CCN(c2nnc(-c3ccccc3)c3ccccc23)CC1)Nc1ccc(Cl)cc1 | 57 |

Tested on: NCI-H522
Test: Growth inhibition of human NCI-H522 cells at 10 uM after 48 hrs by SRB method
Format: functional
Details: NCI-H522, 48 h, read-out: GI
Summary of the method: as §2

| SMILES | inhibition of growth at 10 µM [%] |
| --- | --- |
| O=C(CN1CCN(c2nnc(-c3ccccc3)c3ccccc23)CC1)Nc1ccccc1Cl | 42 |
| O=C(CN1CCN(c2nnc(-c3ccccc3)c3ccccc23)CC1)Nc1c(Cl)cccc1Cl | 34 |
| CC(=O)c1sc(NC(=O)CN2CCN(c3nnc(-c4ccccc4)c4ccccc34)CC2)nc1C | 41 |
| O=C(CN1CCN(c2nnc(-c3ccccc3)c3ccccc23)CC1)c1ccc(Cl)cc1 | 57 |
| COc1ccc(NC(=O)CN2CCN(c3nnc(-c4ccccc4)c4ccccc34)CC2)cc1 | 30 |
| O=C(CN1CCN(c2nnc(-c3ccccc3)c3ccccc23)CC1)Nc1ccc(Cl)cc1 | 53 |

Tested on: not listed separately
Test: Growth inhibition of human […] cells at 10 uM after 48 hrs by SRB method
Format: functional
Details: read-out: GI
Summary of the method: as §2

| SMILES | inhibition of growth at 10 µM [%] |
| --- | --- |
| O=C(CN1CCN(c2nnc(-c3ccccc3)c3ccccc23)CC1)Nc1ccccc1Cl | 48 |
| O=C(CN1CCN(c2nnc(-c3ccccc3)c3ccccc23)CC1)Nc1c(Cl)cccc1Cl | 48 |
| CC(=O)c1sc(NC(=O)CN2CCN(c3nnc(-c4ccccc4)c4ccccc34)CC2)nc1C | 45 |
| O=C(CN1CCN(c2nnc(-c3ccccc3)c3ccccc23)CC1)Nc1ccc(Cl)cc1 | 40 |

Tested on: HT-29
Test: Growth inhibition of human HT-29 cells at 10 uM after 48 hrs by SRB method
Format: functional
Details: HT-29, 48 h, read-out: GI
Summary of the method: as §2

| SMILES | inhibition of growth at 10 µM [%] |
| --- | --- |
| CC(=O)c1sc(NC(=O)CN2CCN(c3nnc(-c4ccccc4)c4ccccc34)CC2)nc1C | 31 |

Tested on: not listed separately
Test: Growth inhibition of human MOLT4 cells at 10 uM after 48 hrs by SRB method
Format: functional
Details: MOLT-4, 48 h, read-out: GI
Summary of the method: as §2

| SMILES | inhibition of growth at 10 µM [%] |
| --- | --- |
| O=C(CN1CCN(c2nnc(-c3ccccc3)c3ccccc23)CC1)Nc1ccccc1Cl | 31 |
| O=C(CN1CCN(c2nnc(-c3ccccc3)c3ccccc23)CC1)Nc1c(Cl)cccc1Cl | 42 |
| CC(=O)c1sc(NC(=O)CN2CCN(c3nnc(-c4ccccc4)c4ccccc34)CC2)nc1C | 52 |
| O=C(CN1CCN(c2nnc(-c3ccccc3)c3ccccc23)CC1)c1ccc(Cl)cc1 | 30 |
| O=C(CN1CCN(c2nnc(-c3ccccc3)c3ccccc23)CC1)Nc1ccc(Cl)cc1 | 41 |

Tested on: SK-MEL-5
Test: Growth inhibition of human SK-MEL-5 cells at 10 uM after 48 hrs by SRB method
Format: functional
Details: SK-MEL-5, 48 h, read-out: GI
Summary of the method: as §2

| SMILES | inhibition of growth at 10 µM [%] |
| --- | --- |
| O=C(CN1CCN(c2nnc(-c3ccccc3)c3ccccc23)CC1)Nc1c(Cl)cccc1Cl | 44 |
| CC(=O)c1sc(NC(=O)CN2CCN(c3nnc(-c4ccccc4)c4ccccc34)CC2)nc1C | 33 |

Tested on: NCI-H226
Test: Growth inhibition of human NCI-H226 cells at 10 uM after 48 hrs by SRB method
Format: functional
Details: NCI-H226, 48 h, read-out: GI
Summary of the method: as §2

| SMILES | inhibition of growth at 10 µM [%] |
| --- | --- |
| O=C(CN1CCN(c2nnc(-c3ccccc3)c3ccccc23)CC1)Nc1c(Cl)cccc1Cl | 30 |

Tested on: not listed separately
Test: Growth inhibition of human HOP92 cells at 10 uM after 48 hrs by SRB method
Format: functional
Details: HOP-92, 48 h, read-out: GI
Summary of the method: as §2

| SMILES | inhibition of growth at 10 µM [%] |
| --- | --- |
| O=C(CN1CCN(c2nnc(-c3ccccc3)c3ccccc23)CC1)Nc1ccccc1Cl | 31 |
| O=C(CN1CCN(c2nnc(-c3ccccc3)c3ccccc23)CC1)Nc1c(Cl)cccc1Cl | 47 |
| CC(=O)c1sc(NC(=O)CN2CCN(c3nnc(-c4ccccc4)c4ccccc34)CC2)nc1C | 70 |

Tested on: not listed separately
Test: Growth inhibition of human IGROV1 cells at 10 uM after 48 hrs by SRB method
Format: functional
Details: IGROV-1, 48 h, read-out: GI
Summary of the method: as §2

| SMILES | inhibition of growth at 10 µM [%] |
| --- | --- |
| O=C(CN1CCN(c2nnc(-c3ccccc3)c3ccccc23)CC1)Nc1ccccc1Cl | 46 |
| CC(=O)c1sc(NC(=O)CN2CCN(c3nnc(-c4ccccc4)c4ccccc34)CC2)nc1C | 40 |

Tested on: not listed separately
Test: Growth inhibition of human UACC257 cells at 10 uM after 48 hrs by SRB method
Format: functional
Details: UACC-257, 48 h, read-out: GI
Summary of the method: as §1

| SMILES | inhibition of growth at 10 µM [%] |
| --- | --- |
| O=C(CN1CCN(c2nnc(-c3ccccc3)c3ccccc23)CC1)Nc1ccccc1Cl | 30 |

Tested on: not listed separately
Test: Growth inhibition of human OVCAR8 cells at 10 uM after 48 hrs by SRB method
Format: functional
Details: OVCAR-8, 48 h, read-out: GI
Summary of the method: as §2

| SMILES | inhibition of growth at 10 µM [%] |
| --- | --- |
| O=C(CN1CCN(c2nnc(-c3ccccc3)c3ccccc23)CC1)Nc1c(Cl)cccc1Cl | 35 |

From ChEMBL document CHEMBL3751694, “1-Piperazinylphthalazines as potential VEGFR-2 inhibitors and anticancer agents: Synthesis and in vitro biological evaluation” (Eur J Med Chem, 2016)
